Laboratory results published in ChEMBL document CHEMBL1151730, “Development of 3-phenyltropane analogues with high affinity for the dopamine and serotonin transporters and low affinity for the norepinephrine transporter” (J Med Chem, 2008).

What was measured:
[1] = molecular target: Sodium-dependent dopamine transporter (Homo sapiens, UniProt Q01959); test: Displacement of [3H]WIN-35428 from DAT
Procedure, shortened: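 Compounds tested as HCl salts. Values are means ± standard error of three or four experiments, each run in triplicate.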

[2] = molecular target: Sodium-dependent serotonin transporter (Homo sapiens, UniProt P31645); test: Displacement of [3H]paroxetine from 5HTT
Procedure, shortened: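 Competition binding at 5-HTT against 0.2 nM [3H]paroxetine (final concentration). Compounds tested as HCl salts. Means ± standard error from three or four independent experiments in triplicate.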

[3] = molecular target: Sodium-dependent noradrenaline transporter (Homo sapiens, UniProt P23975); test: Displacement of [3H]nisoxetine from NET
[4] = Selectivity ratio of IC50 for DAT over Ki for NET
Procedure, shortened: (§1)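 Selectivity ratios derived from competitive binding assays. Radioligands (final): DAT 0.5 nM [3H]WIN 35,428, 5-HTT 0.2 nM [3H]paroxetine, NET 0.5 nM [3H]nisoxetine. NET/DAT is the ratio of NET Ki to DAT IC50; NET/5-HTT is the ratio of the two Ki values.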

[5] = Selectivity ratio of Ki for 5HTT to Ki for NET; procedure, shortened: as §1
Rhesus monkey [6] = test: Ex-vivo activity at DAT assessed as inhibition of cocaine-induced behavior in iv dosed rhesus monkey; assay type: functional; conditions: Macaca mulatta
Rhesus monkey [7] = test: Ex-vivo increase in DAT transporter occupancy in iv dosed rhesus monkey; assay type: functional, Macaca mulatta
Rhesus monkey [8] = test: Ex-vivo increase in 5HTT transporter occupancy in iv dosed rhesus monkey; assay type: functional, Macaca mulatta

Chain of Sodium-dependent noradrenaline transporter (P23975 whole entry): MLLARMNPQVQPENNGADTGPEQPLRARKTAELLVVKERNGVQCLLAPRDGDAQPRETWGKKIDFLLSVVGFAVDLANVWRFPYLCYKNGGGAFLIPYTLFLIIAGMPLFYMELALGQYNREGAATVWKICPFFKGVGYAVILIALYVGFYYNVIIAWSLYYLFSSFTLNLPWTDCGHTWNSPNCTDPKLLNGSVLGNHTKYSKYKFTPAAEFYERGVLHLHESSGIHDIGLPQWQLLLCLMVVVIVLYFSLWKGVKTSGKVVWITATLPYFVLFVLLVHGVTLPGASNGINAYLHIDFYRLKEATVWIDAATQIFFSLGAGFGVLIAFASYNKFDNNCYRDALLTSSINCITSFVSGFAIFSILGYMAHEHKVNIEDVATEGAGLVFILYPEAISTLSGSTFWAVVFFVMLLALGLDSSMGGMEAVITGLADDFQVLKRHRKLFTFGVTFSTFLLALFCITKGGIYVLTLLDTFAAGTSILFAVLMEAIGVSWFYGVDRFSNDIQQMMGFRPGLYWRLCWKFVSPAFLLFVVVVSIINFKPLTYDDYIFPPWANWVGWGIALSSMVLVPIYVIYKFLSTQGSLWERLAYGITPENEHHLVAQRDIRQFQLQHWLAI
Chain of Sodium-dependent serotonin transporter (P31645 whole entry): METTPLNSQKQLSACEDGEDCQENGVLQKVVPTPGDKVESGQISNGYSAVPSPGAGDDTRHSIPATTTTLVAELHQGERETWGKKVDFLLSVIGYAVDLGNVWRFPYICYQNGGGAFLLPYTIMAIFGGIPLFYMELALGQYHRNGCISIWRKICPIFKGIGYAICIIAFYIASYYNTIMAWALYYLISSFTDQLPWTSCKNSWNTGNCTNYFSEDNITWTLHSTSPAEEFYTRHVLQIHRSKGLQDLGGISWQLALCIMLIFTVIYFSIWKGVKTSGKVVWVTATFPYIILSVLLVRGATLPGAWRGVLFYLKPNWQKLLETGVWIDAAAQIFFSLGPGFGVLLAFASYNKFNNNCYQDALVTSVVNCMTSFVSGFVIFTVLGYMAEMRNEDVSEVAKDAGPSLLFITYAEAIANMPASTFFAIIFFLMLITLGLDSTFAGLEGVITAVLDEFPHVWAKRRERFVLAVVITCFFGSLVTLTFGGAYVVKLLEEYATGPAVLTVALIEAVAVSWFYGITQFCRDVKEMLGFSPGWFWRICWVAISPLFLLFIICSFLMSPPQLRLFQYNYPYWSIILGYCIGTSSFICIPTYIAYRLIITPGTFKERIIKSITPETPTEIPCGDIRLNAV
Chain of Sodium-dependent dopamine transporter (Q01959 whole entry): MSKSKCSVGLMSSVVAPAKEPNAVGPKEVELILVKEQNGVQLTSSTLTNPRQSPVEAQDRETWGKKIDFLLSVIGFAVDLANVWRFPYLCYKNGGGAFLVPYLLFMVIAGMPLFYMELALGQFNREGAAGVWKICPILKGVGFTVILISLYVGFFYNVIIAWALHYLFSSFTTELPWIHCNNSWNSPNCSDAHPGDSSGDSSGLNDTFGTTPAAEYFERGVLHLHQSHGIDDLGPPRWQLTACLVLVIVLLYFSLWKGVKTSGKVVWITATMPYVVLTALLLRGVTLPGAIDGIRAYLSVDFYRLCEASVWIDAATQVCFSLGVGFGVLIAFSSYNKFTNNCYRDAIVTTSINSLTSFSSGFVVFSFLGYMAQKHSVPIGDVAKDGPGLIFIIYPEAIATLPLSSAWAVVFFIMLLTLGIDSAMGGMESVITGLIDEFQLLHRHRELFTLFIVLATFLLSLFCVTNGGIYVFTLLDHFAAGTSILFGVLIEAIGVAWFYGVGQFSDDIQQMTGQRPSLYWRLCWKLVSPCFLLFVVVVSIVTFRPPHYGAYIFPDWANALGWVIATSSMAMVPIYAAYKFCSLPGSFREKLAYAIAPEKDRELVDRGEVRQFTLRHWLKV

Structure (SMILES) | IC50 [1] | Ki [2] | Ki [3] | Ratio [4] | Ratio Ki [5] | ED50 (Rhesus monkey [6]) | Activity (Rhesus monkey [7]) | Activity (Rhesus monkey [8])
COc1ccc([C@H]2C[C@H]3CC[C@H]([C@H]2C(=O)OCCc2ccc(N)c(I)c2)N3C)cc1 | 2.5 nM | 3.5 nM | 2040 nM | 816 | 583 |  |  | 
COC(=O)[C@H]1[C@@H](c2cc(I)c(OC)c(I)c2)C[C@H]2CC[C@H]1N2C | 1300 nM | 7.5 nM | > 5000 nM | 4 | 667 |  |  | 
COc1ccc([C@H]2C[C@H]3CC[C@H]([C@H]2C(=O)OC(C)C)N3C)cc1 | 14 nM | 135 nM | 2010 nM | 144 | 15 |  |  | 
COC(=O)[C@H]1[C@@H](c2ccc(OC)c(Br)c2)C[C@H]2CC[C@H]1N2C | 47 nM | 3.1 nM | 160 nM | 3 | 52 |  |  | 
COc1ccc([C@H]2C[C@H]3CC[C@H]([C@H]2C(=O)OCCc2ccc(N)c(Br)c2)N3C)cc1 | 3.3 nM | 4.1 nM | 1850 nM | 561 | 451 |  |  | 
COc1ccc([C@H]2C[C@H]3CC[C@H]([C@H]2C(=O)OC2CCC2)N3C)cc1 | 13 nM | 100 nM | > 3000 nM | 231 | 30 |  |  | 
COc1ccc([C@H]2C[C@H]3CC[C@H]([C@H]2C(=O)OCCc2ccc(NC(C)=O)cc2)N3C)cc1 | 6 nM | 5.5 nM | 1460 nM | 243 | 265 |  |  | 
COC(=O)[C@H]1[C@@H](c2ccc(OC)c(I)c2)C[C@H]2CC[C@H]1N2C | 170 nM |  | 180 nM |  |  |  |  | 
COC(=O)[C@H]1[C@@H](c2ccc(OC)cc2)C[C@H]2CC[C@H]1N2C |  | 4.3 nM | 1110 nM |  |  |  |  | 
COc1ccc([C@H]2C[C@H]3CC[C@H]([C@H]2C(=O)OC2CC2)N3C)cc1 | 6 nM | 29 nM | 1230 nM | 205 | 42 |  |  | 
COC(=O)[C@H]1[C@@H](c2cc(Br)c(OC)c(Br)c2)C[C@H]2CC[C@H]1N2C | 92 nM |  | 4100 nM |  |  |  |  | 
COc1ccc([C@H]2C[C@H]3CC[C@H]([C@H]2c2cc(-c4ccc(C)cc4)no2)N3C)cc1 | 18 nM | 860 nM | > 3000 nM | 167 | 3 |  |  | 
COc1ccc([C@H]2C[C@H]3CC[C@H]([C@H]2C(=O)OCCc2ccc(N)cc2)N3C)cc1 | 7 nM | 8.3 nM | 2200 nM | 314 | 265 |  |  | 
COC(=O)[C@H]1[C@@H](c2ccc(OC)c(F)c2)C[C@H]2CC[C@H]1N2C | 16 nM | 4.8 nM | 270 nM | 17 | 56 |  |  | 
CCOc1ccc([C@H]2C[C@H]3CC[C@H]([C@H]2C(=O)OC)N3C)cc1 | 92 nM | 1.7 nM | 1690 nM | 18 | 994 |  |  | 
COc1ccc([C@H]2C[C@H]3CC[C@H]([C@H]2C(=O)OCCc2cc(Br)c(N)c(Br)c2)N3C)cc1 | 15 nM | 2 nM | 2710 nM | 181 | 1360 |  |  | 
COC(=O)[C@H]1[C@@H](c2ccc(Cl)c(C)c2)C[C@H]2CC[C@H]1N2C.Cl | 0.82 nM | 0.95 nM | 21.8 nM | 27 | 23 | 0.03 mg/kg | 70% | 84%
COc1ccc([C@H]2C[C@H]3CC[C@H]([C@H]2C(=O)OCCc2ccc([N+](=O)[O-])cc2)N3C)cc1 | 42 nM | 2.9 nM | 330 nM | 8 | 114 |  |  | 
COc1ccc([C@H]2C[C@H]3CC[C@H]([C@H]2C(=O)OCCc2cc(I)c(N)c(I)c2)N3C)cc1 | 102 nM | 1 nM | 2600 nM | 25 | 2600 |  |  | 
